Reference: ChEMBL document CHEMBL4190364, “Design, synthesis and anti-HIV evaluation of novel diarylpyridine derivatives as potent HIV-1 NNRTIs” (Eur J Med Chem, 2017)

Key:
[1] = system: Human immunodeficiency virus 1; assay: Antiviral activity against HIV1 RES056 expressing reverse transcriptase K103N/Y181C double mutant infected in human MT4 cells assessed as inhibition of virus-induced cytopathogenicity by measuring virus-induced syncytium formation by MTT assay; format: functional, organism-based; details: Human immunodeficiency virus 1, RES056, MT4
In short: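 MT-4 cells (exponentially growing, spun 5 min at 220 g, resuspended at 6×10^5 cells/mL) infected with 100-300 CCID₅₀ virus; serial fivefold compound dilutions added at start, triplicate wells, mock-infected set in parallel. Viability read by MTT reduction at 540 and 690 nm after 5 days; median OD of three wells; EC₅₀ = concentration inhibiting virus-induced syncytium formation by 50%.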

[2] = biological target: Human immunodeficiency virus type 1 reverse transcriptase (Human immunodeficiency virus 1, UniProt Q72547); assay: Inhibition of recombinant wild type HIV1 reverse transcriptase p66/p51 assessed as reduction in biotin-dUTP incorporation incubated for 40 mins using poly(rA) template and oligo(dT)16 primer by picogreen dye based spectrofluorometry
[3] = Cytotoxicity in mock-infected human MT4 cells assessed as reduction in cell viability by MTT assay; format: cell-based
In short: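 Mock-infected MT-4 cells were run in parallel with the infected series: 6×10^5 cells/mL, serial fivefold compound dilutions, triplicate wells. MTT viability was read 5 days later at 540/690 nm from the median OD of three wells. CC₅₀ is the concentration cutting OD540 of mock-infected controls by 50%.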

[4] = system: Human immunodeficiency virus 2; assay: Antiviral activity against HIV2 ROD infected in human MT4 cells assessed as inhibition of virus-induced cytopathogenicity by measuring virus-induced syncytium formation by MTT assay; format: functional, organism-based; details: Human immunodeficiency virus 2, ISOLATE ROD
In short: (§1)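 MT-4 cells, exponentially growing, spun 5 min at 220 g and resuspended at 6×10^5 cells/mL. Infected with virus stock at 100-300 CCID₅₀ (HIV-1 IIIB or HIV-2 ROD). Serial fivefold compound dilutions were tested in triplicate wells. Viability was read by MTT after 5 days at 540 and 690 nm, using the median OD of three wells. EC₅₀ was taken as 50% inhibition of virus-induced syncytium formation.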

[5] = Selectivity index, ratio of CC50 for mock-infected human MT4 cells to EC50 for antiviral activity against HIV1 3B infected in human MT4 cells; format: toxicity, cell-based; details: mock-infected (CC50) and HIV1 3B infected (EC50)
In short: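 SI is CC₅₀/EC₅₀. Both values come from parallel MTT readings on mock-infected and HIV-1 IIIB-infected (100-300 CCID₅₀) MT-4 cells, in triplicate wells with serial fivefold dilutions, read after 5 days.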

[6] = system: Human immunodeficiency virus 1; assay: Antiviral activity against HIV1 3B infected in human MT4 cells assessed as inhibition of virus-induced cytopathogenicity by measuring virus-induced syncytium formation by MTT assay; format: functional, organism-based; details: Human immunodeficiency virus 1, 3B
In short: as §1, with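 “wells.” for “wells. EC₅₀ was taken as 50% inhibition of virus-induced syncytium formation.”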

[7] = system: Human immunodeficiency virus 1; assay: Potency index, ratio of EC50 for nevirapine to EC50 for test compound for antiviral activity against HIV1 3B infected in human MT4 cells by MTT assay; format: functional
[8] = biological target: Human immunodeficiency virus type 1 reverse transcriptase (Human immunodeficiency virus 1) (UniProt Q72547); assay: Potency index, ratio of IC50 for nevirapine to IC50 for test compound for inhibition of recombinant wild type HIV1 reverse transcriptase p66/p51 incubated for 40 mins using poly(rA) template and oligo(dT)16 primer by picogreen dye based spectrofluorometry

Structure (SMILES)	EC50 [1] [µM]	IC50 [2] [µM]	CC50 [3] [µM]	EC50 [4] [µM]	selectivity ratio [5]	EC50 [6] [µM]	Ratio EC50 [7]	Ratio IC50 [8]
Cc1cc(C)c(Oc2cnc(N)c(Nc3ccc(C#N)cc3)c2)c(C)c1	> 32.1	0.09	32.1	> 32.1	227	0.14	–	–
Cc1cccc(C)c1Oc1cnc([N+](=O)[O-])c(Nc2ccc(C#N)cc2)c1	> 347	–	> 347	> 347	> 171	2.03	–	–
N#Cc1ccc(Nc2cc(Oc3c(Br)cc(Br)cc3Br)cnc2[N+](=O)[O-])cc1	> 220	–	> 220	> 220	> 277	0.79	–	–
Cc1cc(C#N)cc(C)c1Oc1nc(Nc2ccc(C#N)cc2)nc(N)c1Br [ETRAVIRINE]	–	–	> 4.59	–	–	–	–	–
Cc1ccnc2c1NC(=O)c1cccnc1N2C1CC1 [NEVIRAPINE]	> 15	–	> 15	–	–	–	–	–
COc1cccc(OC)c1Oc1cnc(N)c(Nc2ccc(C#N)cc2)c1	> 345	146	> 345	> 345	> 10	35.7	–	–
N#Cc1ccc(Nc2cc(Oc3c(Br)cc(Br)cc3Br)cnc2N)cc1	> 27.7	0.17	27.7	> 27.7	55	0.5	–	–
Cc1cc(Br)c(Oc2cnc([N+](=O)[O-])c(Nc3ccc(C#N)cc3)c2)c(Br)c1	> 84.3	0.28	84.3	> 84.3	1680	0.05	–	–
Cc1cc(Cl)cc(C)c1Oc1cnc(N)c(Nc2ccc(C#N)cc2)c1	> 35.1	0.31	35.1	> 35.1	95	0.37	–	–
N#Cc1ccc(Nc2cc(Oc3c(Cl)cc(Cl)cc3Cl)cnc2[N+](=O)[O-])cc1	> 287	–	> 287	> 287	> 924	0.31	–	–
Cc1cc(Br)cc(C)c1Oc1cnc(N)c(Nc2ccc(C#N)cc2)c1	> 26.7	0.26	26.7	> 26.7	32	0.84	–	–
Cc1cc(C)c(Nc2cnc([N+](=O)[O-])c(Nc3ccc(C#N)cc3)c2)c(C)c1	> 168	0.65	168	> 168	3960	0.04	6	–
Cc1cn([C@H]2C[C@H](N=[N+]=[N-])[C@@H](CO)O2)c(=O)[nH]c1=O [ZIDOVUDINE]	–	–	> 7.48	–	> 1290	0.006	–	–
Cc1cc(C#N)cc(C)c1Oc1cnc(N)c(Nc2ccc(C#N)cc2)c1	≥ 11.5	0.17	39.5	> 39.5	577	0.07	–	–
Cc1cccc(C)c1Nc1cnc([N+](=O)[O-])c(Nc2ccc(C#N)cc2)c1	> 6.27	–	6.27	> 6.27	6	1.06	–	–
Cc1cccc(C)c1Oc1cnc(N)c(Nc2ccc(C#N)cc2)c1	> 378	0.91	> 378	> 378	> 628	0.6	–	–
O=C1Nc2ccc(Cl)cc2[C@@](C#CC2CC2)(C(F)(F)F)O1 [EFAVIRENZ]	–	–	> 6.34	–	–	–	–	–
Cc1cc(C#N)cc(C)c1Oc1cnc([N+](=O)[O-])c(Nc2ccc(C#N)cc2)c1	> 324	–	> 324	> 324	> 79	4.12	–	–
COc1cccc(OC)c1Oc1cnc([N+](=O)[O-])c(Nc2ccc(C#N)cc2)c1	–	–	> 319	> 319	–	> 319	–	–
Cc1cc(C)c(Oc2cnc([N+](=O)[O-])c(Nc3ccc(C#N)cc3)c2)c(C)c1	> 334	–	> 334	> 334	> 1160	0.29	–	–
Cc1cc(Cl)cc(C)c1Oc1cnc([N+](=O)[O-])c(Nc2ccc(C#N)cc2)c1	> 317	–	> 317	> 317	> 171	1.41	–	–
N#Cc1ccc(Nc2cc(Oc3c(F)cc(F)cc3F)cnc2[N+](=O)[O-])cc1	> 324	–	> 324	> 324	> 320	1.01	–	–
N#Cc1ccc(Nc2cc(Oc3c(Cl)cc(Cl)cc3Cl)cnc2N)cc1	> 179	0.16	179	≥ 57.7	680	0.26	–	–
Cc1cc(Br)c(Oc2cnc(N)c(Nc3ccc(C#N)cc3)c2)c(Br)c1	> 264	0.05	> 264	> 264	> 3800	0.07	–	45
Cc1cc(Br)cc(C)c1Oc1cnc([N+](=O)[O-])c(Nc2ccc(C#N)cc2)c1	> 285	–	> 285	> 285	> 64	4.41	–	–
